Assay results: ChEMBL document CHEMBL4425120, “N1-Azinylsulfonyl-1H-indoles: 5-HT6 Receptor Antagonists with Procognitive and Antidepressant-Like Properties” (ACS Med Chem Lett, 2016)
One block for each compound: values may come before it. The source made the active and inactive calls. The calls are words filed in the database; no cut-off is given here.

Tests used:
[1] = molecular target: T1, 5-hydroxytryptamine receptor 6 (Homo sapiens, UniProt P50406); experiment: Displacement of [3H]-LSD from human 5-HT6 receptor expressed in HEK293 cells by microbeta liquid scintillation counting; type: cell-based
In short: (§1)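 Ki values reported as the mean of two independent radioligand binding experiments.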

[2] = molecular target: T2, 5-hydroxytryptamine receptor 1A (Homo sapiens, UniProt P08908); experiment: Displacement of [3H]-8-OH-DPAT from human 5-HT1A receptor expressed in HEK293 cells by microbeta liquid scintillation counting; type: cell-based; in short: as §1
T2 sequence (P08908 whole entry): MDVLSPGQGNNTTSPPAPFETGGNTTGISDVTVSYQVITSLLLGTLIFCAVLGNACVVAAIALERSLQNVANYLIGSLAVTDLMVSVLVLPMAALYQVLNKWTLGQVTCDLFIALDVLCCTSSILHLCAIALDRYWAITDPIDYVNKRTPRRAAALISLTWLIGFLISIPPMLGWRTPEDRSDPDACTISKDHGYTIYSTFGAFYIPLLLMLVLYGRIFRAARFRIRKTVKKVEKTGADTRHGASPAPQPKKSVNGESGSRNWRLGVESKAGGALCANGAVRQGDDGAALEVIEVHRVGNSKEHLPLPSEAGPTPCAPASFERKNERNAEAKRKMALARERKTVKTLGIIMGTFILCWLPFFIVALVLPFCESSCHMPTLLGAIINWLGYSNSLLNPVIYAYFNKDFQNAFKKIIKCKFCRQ

[3] = molecular target: 5-hydroxytryptamine receptor 2A (Homo sapiens, UniProt P28223); experiment: Displacement of [3H]-Ketanserin from human 5-HT2A receptor expressed in HEK293 cells by microbeta liquid scintillation counting; type: cell-based; in short: as §1
[4] = molecular target: 5-hydroxytryptamine receptor 7 (Homo sapiens, UniProt P34969); experiment: Displacement of [3H]-5-CT from human 5-HT7B receptor expressed in HEK293 cells by microbeta liquid scintillation counting; type: cell-based; in short: as §1
[5] = molecular target: D(2) dopamine receptor (Homo sapiens, UniProt P14416); experiment: Displacement of [3H]-Raclopride from human D2L receptor expressed in HEK293 cells by microbeta liquid scintillation counting; type: cell-based; in short: as §1
[6] = species on record: Homo sapiens; experiment: Selectivity ratio of Ki for human 5-HT1A receptor expressed in HEK293 cells to Ki for human 5-HT6 receptor expressed in HEK293 cells; type: cell-based
[7] = species on record: Homo sapiens; experiment: Selectivity ratio of Ki for human 5-HT2A receptor expressed in HEK293 cells to Ki for human 5-HT6 receptor expressed in HEK293 cells; type: cell-based
[8] = species on record: Homo sapiens; experiment: Selectivity ratio of Ki for human 5-HT7B receptor expressed in HEK293 cells to Ki for human 5-HT6 receptor expressed in HEK293 cells; type: cell-based
[9] = species on record: Homo sapiens; experiment: Selectivity ratio of Ki for human D2L receptor expressed in HEK293 cells to Ki for human 5-HT6 receptor expressed in HEK293 cells; type: cell-based
[10] = molecular target: T1, 5-hydroxytryptamine receptor 6; experiment: Inhibition of 5-HT6 receptor (unknown origin)
[11] = tested on: Rattus norvegicus; experiment: Cognitive enhancing effect in Sprague-Dawley rat assessed as reversal of PCP induced memory deficit at 0.3 to 1 mg/kg, ip administered 1 hour and 15 mins before familiarization phase by novel object recognition test; type: functional, organism-based
In short: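 Novel object recognition in rats with PCP-induced memory deficit; compounds given i.p.; groups compared with vehicle and with PCP; N = 7–12 animals per group; mean ± SEM.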

[12] = tested on: Rattus norvegicus; experiment: Antidepressant activity in Sprague-Dawley rat assessed as increase in climbing time at 3 mg/kg, ip adminstered 60 mins prior to testing measured for 5 mins by forced swimming test; type: functional, organism-based
In short: (§2)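 Modified forced swim test in rats, compounds given i.p.; immobility and climbing times scored against a vehicle-treated group; N = 7–8 animals per group; mean ± SEM.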

[13] = Toxicity in Sprague-Dawley rat assessed as effect on locomotory activity at 0.3 to 3 mg/kg, ip measured for 5 mins by open field test; type: organism-based; conditions: in vivo
[14] = tested on: Rattus norvegicus; experiment: Antianxietic activity in ip dosed Wistar rat assessed as increase in number of licks accepted measured for 5 mins by Vogel conflict drinking test; type: functional; conditions: read-out: MED
[15] = tested on: Rattus norvegicus; experiment: Antianxietic activity in ip dosed Wistar rat assessed as increase in number of shocks accepted measured for 5 mins by Vogel conflict drinking test; type: functional; conditions: read-out: MED
[16] = molecular target: 5-hydroxytryptamine receptor 6 (Rattus norvegicus, UniProt P31388); experiment: Displacement of [3H]Lu AE60157 from rat brain 5-HT6 receptor
[17] = tested on: Rattus norvegicus; experiment: Antidepressant activity in Sprague-Dawley rat assessed as reduction in immobility time at 3 mg/kg, ip adminstered 60 mins prior to testing measured for 5 mins by forced swimming test; type: functional, organism-based; in short: as §2

T1 sequence (P50406 whole entry): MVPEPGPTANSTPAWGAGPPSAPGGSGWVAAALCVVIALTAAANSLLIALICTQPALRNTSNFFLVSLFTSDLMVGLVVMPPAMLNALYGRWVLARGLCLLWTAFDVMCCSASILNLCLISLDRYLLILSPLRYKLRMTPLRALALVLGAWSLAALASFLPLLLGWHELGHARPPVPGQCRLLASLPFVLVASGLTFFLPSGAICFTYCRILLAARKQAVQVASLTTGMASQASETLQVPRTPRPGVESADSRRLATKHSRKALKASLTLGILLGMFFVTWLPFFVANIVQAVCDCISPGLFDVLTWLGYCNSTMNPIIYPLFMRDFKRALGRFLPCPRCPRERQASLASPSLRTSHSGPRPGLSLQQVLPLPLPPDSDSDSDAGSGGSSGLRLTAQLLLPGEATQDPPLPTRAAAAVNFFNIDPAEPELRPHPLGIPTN
Chain of 5-hydroxytryptamine receptor 2A (P28223 whole entry): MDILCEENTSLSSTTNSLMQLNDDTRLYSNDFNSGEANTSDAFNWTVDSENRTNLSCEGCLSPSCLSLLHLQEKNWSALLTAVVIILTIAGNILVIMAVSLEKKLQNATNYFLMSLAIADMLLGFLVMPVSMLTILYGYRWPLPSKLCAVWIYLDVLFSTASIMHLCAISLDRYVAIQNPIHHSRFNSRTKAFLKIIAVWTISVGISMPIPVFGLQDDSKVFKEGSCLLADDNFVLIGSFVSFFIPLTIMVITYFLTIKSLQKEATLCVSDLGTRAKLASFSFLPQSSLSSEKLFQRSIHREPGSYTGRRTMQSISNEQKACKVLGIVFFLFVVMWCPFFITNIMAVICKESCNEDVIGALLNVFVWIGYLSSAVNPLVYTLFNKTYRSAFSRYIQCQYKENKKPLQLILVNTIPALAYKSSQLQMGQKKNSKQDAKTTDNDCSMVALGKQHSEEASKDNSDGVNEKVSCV
Chain of 5-hydroxytryptamine receptor 7 (P34969 whole entry): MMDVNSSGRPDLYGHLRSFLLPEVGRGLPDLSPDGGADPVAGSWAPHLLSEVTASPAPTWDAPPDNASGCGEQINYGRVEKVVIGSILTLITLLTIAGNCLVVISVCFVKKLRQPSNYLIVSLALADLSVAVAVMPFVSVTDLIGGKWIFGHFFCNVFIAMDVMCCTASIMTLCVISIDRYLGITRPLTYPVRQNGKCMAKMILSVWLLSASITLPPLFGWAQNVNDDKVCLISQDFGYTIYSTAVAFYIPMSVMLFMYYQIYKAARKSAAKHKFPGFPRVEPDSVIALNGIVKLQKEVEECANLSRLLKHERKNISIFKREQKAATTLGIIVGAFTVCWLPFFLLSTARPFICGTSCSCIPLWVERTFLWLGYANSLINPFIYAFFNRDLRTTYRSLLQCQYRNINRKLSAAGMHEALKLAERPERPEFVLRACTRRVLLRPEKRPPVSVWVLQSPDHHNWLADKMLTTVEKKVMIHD
Chain of D(2) dopamine receptor (P14416 whole entry): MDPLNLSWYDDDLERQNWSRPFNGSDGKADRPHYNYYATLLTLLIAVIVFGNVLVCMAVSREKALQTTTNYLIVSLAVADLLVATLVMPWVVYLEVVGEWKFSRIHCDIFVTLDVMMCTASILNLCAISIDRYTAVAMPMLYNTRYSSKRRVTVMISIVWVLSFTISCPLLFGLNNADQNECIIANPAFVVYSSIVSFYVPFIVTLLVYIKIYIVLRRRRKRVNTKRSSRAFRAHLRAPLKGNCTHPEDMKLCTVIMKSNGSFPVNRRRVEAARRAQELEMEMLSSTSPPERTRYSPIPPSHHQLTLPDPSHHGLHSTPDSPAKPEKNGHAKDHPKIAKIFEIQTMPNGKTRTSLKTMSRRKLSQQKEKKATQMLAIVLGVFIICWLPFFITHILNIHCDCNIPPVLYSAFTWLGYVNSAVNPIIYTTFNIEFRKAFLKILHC
Chain of 5-hydroxytryptamine receptor 6 (Rattus norvegicus, UniProt P31388) (P31388 whole entry): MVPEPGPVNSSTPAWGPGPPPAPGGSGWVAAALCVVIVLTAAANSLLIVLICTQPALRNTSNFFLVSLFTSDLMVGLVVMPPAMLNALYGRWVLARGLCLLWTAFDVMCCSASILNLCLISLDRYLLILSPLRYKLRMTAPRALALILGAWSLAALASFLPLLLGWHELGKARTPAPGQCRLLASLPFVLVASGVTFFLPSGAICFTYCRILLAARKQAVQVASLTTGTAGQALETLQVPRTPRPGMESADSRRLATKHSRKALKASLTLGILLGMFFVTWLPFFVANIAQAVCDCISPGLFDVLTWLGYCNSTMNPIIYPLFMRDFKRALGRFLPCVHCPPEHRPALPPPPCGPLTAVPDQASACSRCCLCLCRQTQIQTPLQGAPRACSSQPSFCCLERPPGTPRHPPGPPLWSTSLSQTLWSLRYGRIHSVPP

SMILES: O=S(=O)(c1cncc2ccccc12)n1cc(C2=CCNCC2)c2ccccc21
- Ki [1]: 5 nM

SMILES: O=S(=O)(c1ccc2ncccc2c1)n1cc(C2=CCNCC2)c2ccc(Cl)cc21
- Ki [1]: 112 nM

- Ki [1]: 30 nM
SMILES: COc1ccc2c(c1)c(C1CCNCC1)cn2S(=O)(=O)c1ccc2cccnc2c1

SMILES: Cc1c(C2=CCNCC2)c2ccccc2n1S(=O)(=O)c1ccc2cccnc2c1
- Ki [1]: 18 nM

SMILES: COc1ccc2c(c1)c(C1=CCNCC1)cn2S(=O)(=O)c1cc2ccccc2cn1
- Ki [1]: 6 nM

SMILES: O=S(=O)(c1ccc2cccnc2c1)n1cc(C2=CCNCC2)c2ccccc21
- Ki [1]: 7 nM

SMILES: COc1ccc2c(c1)c(C1=CCN(C)CC1)cn2S(=O)(=O)c1ccc2cccnc2c1
- Ki [1]: 82 nM

SMILES: COc1ccc2c(c1)c(C1=CCNCC1)cn2S(=O)(=O)c1cnc2ccccc2c1
- Ki [1]: 8 nM

SMILES: O=S(=O)(c1cc2ccccc2cn1)n1cc(C2=CCNCC2)c2ccccc21
- Ki [1]: 12 nM

SMILES: O=S(=O)(c1cncc2ccccc12)n1cc(C2=CCNCC2)c2cc(Cl)ccc21
- Ki [1]: 18 nM

SMILES: Cc1c(C2=CCNCC2)c2ccccc2n1S(=O)(=O)c1cc2ccccc2cn1
- Ki [1]: 20 nM

SMILES: COc1ccc2c(c1)c(C1=CCNCC1)cn2S(=O)(=O)c1ccc2ncccc2c1
- Ki [1]: 14 nM

SMILES: O=S(=O)(c1ccc2cccnc2c1)n1cc(C2=CCNCC2)c2cc(Cl)ccc21
- Ki [1]: 9 nM
- Ki [2]: 2470 nM
- Ki [3]: 2590 nM
- Ki [4]: 7320 nM
- Ki [5]: 1170 nM
- Ratio Ki [6]: 70
- Ratio Ki [7]: 70
- Ratio Ki [8]: 70
- Ratio Ki [9]: 70

- Ki [10]: 2.1 nM
SMILES: CSc1nn2c(C)cc(C)nc2c1S(=O)(=O)c1ccccc1

SMILES: O=S(=O)(c1ccc2cccnc2c1)n1cc(C2=CCNCC2)c2ccc(Cl)cc21
- Ki [1]: 22 nM

SMILES: CCCCN1CC=C(c2cn(S(=O)(=O)c3ccc4cccnc4c3)c3ccc(OC)cc23)CC1
- Ki [1]: 219 nM

- Ki [16]: 0.234 nM
SMILES: O=S(=O)(c1ccccc1)c1cnc2c(N3CCNCC3)cccc2c1 [INTEPIRDINE]
- Activity [11]: Active
- Activity [12]: Active
- Activity [13]: Non-Toxic
- minimal effective dose [14]: 3 mg/kg
- minimal effective dose [15]: 3 mg/kg
- Activity [17]: Active

SMILES: O=S(=O)(c1cccc2ncccc12)n1cc(C2=CCNCC2)c2cc(Cl)ccc21
- Ki [1]: 11 nM

SMILES: O=S(=O)(c1cnc2ccccc2c1)n1cc(C2=CCNCC2)c2ccc(Cl)cc21
- Ki [1]: 37 nM

SMILES: CCCN1CC=C(c2cn(S(=O)(=O)c3ccc4cccnc4c3)c3ccc(OC)cc23)CC1
- Ki [1]: 247 nM

SMILES: O=S(=O)(c1cc2ccccc2cn1)n1cc(C2=CCNCC2)c2ccc(Cl)cc21
- Ki [1]: 102 nM

- Ki [1]: 24 nM
SMILES: COc1ccc2c(c1)c(C1CCNCC1)cn2S(=O)(=O)c1cncc2ccccc12

SMILES: O=S(=O)(c1ccc2ncccc2c1)n1cc(C2=CCNCC2)c2ccccc21
- Ki [1]: 20 nM
- Ki [2]: 1870 nM
- Ki [3]: 1410 nM
- Ki [4]: 6660 nM
- Ki [5]: 1410 nM
- Ratio Ki [6]: 70
- Ratio Ki [7]: 70
- Ratio Ki [8]: 70
- Ratio Ki [9]: 70

SMILES: O=S(=O)(c1cnc2ccccc2c1)n1cc(C2=CCNCC2)c2cc(Cl)ccc21
- Ki [1]: 11 nM

SMILES: COc1ccc2c(c1)c(C1=CCNCC1)cn2S(=O)(=O)c1cccc2ncccc12
- Ki [1]: 4 nM
- Ki [2]: 2940 nM
- Ki [3]: 1550 nM
- Ki [4]: 2350 nM
- Ki [5]: 302 nM
- Ratio Ki [6]: 70
- Ratio Ki [7]: 70
- Ratio Ki [8]: 70
- Ratio Ki [9]: 70

SMILES: O=S(=O)(c1cnc2ccccc2c1)n1cc(C2=CCNCC2)c2ccccc21
- Ki [1]: 13 nM
